From ChEMBL document CHEMBL4251745, “The Notch Inhibitors Isolated from Nerium indicum” (J Nat Prod, 2018) come the findings set out here.

The target in assay [1] is Neurogenic locus notch homolog protein 1 (Mus musculus, UniProt Q01705). In words: Inhibition of recombinant mouse N-terminal FLAG-tagged Notch1 (1704 to 2531 residues) expressed in human LS174T cells assessed as reduction in doxycycline-induced NICD expression after 12 hrs by Bright-Glo luciferase reporter gene assay. Particulars: for pIC50: read-out: IC50; for IC50: ls174t. The class given is cell-based. In short, it runs like this:
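LS174T cells stably carrying a luciferase reporter under 12× RBP-J sites (β-globin promoter), 2 × 10^4 per well. After 12 h, doxycycline 50 ng/mL for 12 h induced Notch1(1704–2531). Then dox-free medium with compound, 0.1% DMSO, 12 h at 37 °C. Read by Bright-Glo luminescence, n = 3, with parallel FMCA viability.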
On the technique in general: Reporter assays use an easily measured gene product as a stand-in for the process of interest.

Assay [2] concerns HPBALL. The experiment in a line: Effect on Notch1 mRNA expression in human HPBALL cells at 0.1 to 0.5 uM measured after 12 hrs. The class given is functional, cell-based.
Assay [3] has as its target Neurogenic locus notch homolog protein 1 (Homo sapiens) (UniProt P46531). The experiment in a line: Inhibition of Notch1 in human HPBALL cells assessed as reduction in NICD expression at 0.5 uM after 12 hrs in presence of proteasome inhibitor MG132 by Western blot analysis. The class given is cell-based. In short, it runs like this: (§1)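 HPB-ALL cells at 1 × 10^6 per 6 cm dish, treated 12 h at 37 °C with compound plus proteasome inhibitor MG132 (18.5 μM). Lysates blotted on PVDF, probed for cleaved Notch1 (Val1744)/NICD with β-actin loading control, ECL detection.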

The test system of assay [4] is HPBALL. The experiment in a line: Down regulation of Notch1 expression in human HPBALL cells at 0.5 uM after 12 hrs by Western blot analysis. The class given is functional, cell-based.
For assay [5], the target named is Neurogenic locus notch homolog protein 1 (Homo sapiens) (UniProt P46531). The experiment in a line: Inhibition of Notch1 in human HPBALL cells assessed as reduction in HES1 expression after 72 hrs by Western blot analysis. The class given is cell-based. In short, it runs like this:
(§2)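 HPB-ALL cells at 5 × 10^5 per 6 cm dish in RPMI-1640/10% FBS containing a range of compound concentrations, 72 h at 37 °C. Lysates run on SDS-PAGE and PVDF; probed with anti-HES1 or anti-cleaved Notch1 (Val1744) for NICD, β-actin control, ECL read-out.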

Assay [6] shares this target. In words: Inhibition of Notch1 in human HPBALL cells assessed as reduction in NICD expression at 0.5 uM after 12 hrs by Western blot analysis. The class given is cell-based. (Immunoblotting shows a protein as a band on a membrane.)
Assay [7] has the same target. In words: Inhibition of Notch1 in human HPBALL cells assessed as reduction in NICD expression after 72 hrs by Western blot analysis. The class given is cell-based. In short, it runs like this: as §2
Assay [8] has as its system HEK293. In words: Cytotoxicity against HEK293 cells after 72 hrs by fluorescence assay. The class given is cell-based. To be noted: Homo sapiens, HEK293, 72 h. In short, it runs like this: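 HEK293 cells at 1 × 10^4 per well in DMEM with 10% FBS and penicillin/streptomycin. Pre-incubated 24 h at 37 °C, then medium replaced with fresh medium holding a range of compound concentrations. Exposed 72 h; medium removed and proliferation read by fluorometric microculture cytotoxicity assay (FMCA).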

In assay [9] the test system is HPBALL. The experiment in a line: Cytotoxicity against human HPBALL cells after 72 hrs by alamar blue dye based fluorescence assay. The class given is functional, cell-based. The method in brief: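 HPB-ALL T-ALL cells at 1 × 10^4 per well in RPMI-1640 with 10% FBS and penicillin/streptomycin. Compound added at seeding over a concentration range; 72 h at 37 °C. AlamarBlue then added for 4 h and fluorescence read to give viability.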
A general note: Alamar Blue is a resazurin reagent that responds to reducing activity.

Assay [10] relates to HPBALL. In words: Down regulation of Notch1 expression in human HPBALL cells at 0.5 uM after 12 hrs in presence of proteasome inhibitor MG132 by Western blot analysis. The class given is functional, cell-based. The method in brief: as §1
Assay [11] concerns the target Neurogenic locus notch homolog protein 1 (Mus musculus) (UniProt Q01705). In words: Inhibition of doxycycline-induced recombinant mouse N-terminal FLAG-tagged Notch1 (1704 to 2531 residues) activation expressed in human LS174T cells assessed as reduction in Hes1 level at 0.05 to 0.3 uM after 12 hrs by Western blot analysis. The class given is cell-based. In short, it runs like this:
(§3)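 LS174T Notch assay cells at 1 × 10^6 per 6 cm dish, 12 h at 37 °C, then doxycycline 50 ng/mL for 12 h to induce FLAG-Notch1(1704–2531). Switched to fresh medium with compound for 12 h. Lysates probed by western blot with anti-FLAG, anti-cleaved Notch1 (Val1744), anti-HES1 or anti-HES5, β-actin control.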

Assay [12] has the same target. The experiment in a line: Inhibition of doxycycline-induced recombinant mouse N-terminal FLAG-tagged Notch1 (1704 to 2531 residues) activation expressed in human LS174T cells assessed as reduction in Hes5 level at 0.05 to 0.3 uM after 12 hrs by Western blot analysis. The class given is cell-based. The method in brief: as §3
Assay [13] has as its system LS174T. The experiment in a line: Inhibition of doxycycline-induced Notch1 (1704 to 2531 residues) expression in human LS174T cells after 12 hrs by Western blot analysis. The class given is functional, cell-based. The method in brief:
as §3

Assay [14] has as its target Neurogenic locus notch homolog protein 1 (Mus musculus) (UniProt Q01705). The experiment in a line: Inhibition of doxycycline-induced recombinant mouse N-terminal FLAG-tagged Notch1 (1704 to 2531 residues) activation expressed in human LS174T cells assessed as reduction in NCID expression after 12 hrs by Western blot analysis. The class given is cell-based. In short, it runs like this:
as §3

Assay [15] shares this target. In words: Inhibition of doxycycline-induced recombinant mouse N-terminal FLAG-tagged Notch1 (1704 to 2531 residues) activation expressed in human LS174T cells assessed as reduction in NCID expression at 0.5 uM after 12 hrs in presence of proteasome inhibitor MG132 by Western blot analysis. The class given is cell-based.

pIC50: −log10 of the molar value. Activity calls are given as the source filed them. The rule behind the calls is not given here.

Neurogenic locus notch homolog protein 1, sequence (Q01705 whole entry, the tested form may be a part): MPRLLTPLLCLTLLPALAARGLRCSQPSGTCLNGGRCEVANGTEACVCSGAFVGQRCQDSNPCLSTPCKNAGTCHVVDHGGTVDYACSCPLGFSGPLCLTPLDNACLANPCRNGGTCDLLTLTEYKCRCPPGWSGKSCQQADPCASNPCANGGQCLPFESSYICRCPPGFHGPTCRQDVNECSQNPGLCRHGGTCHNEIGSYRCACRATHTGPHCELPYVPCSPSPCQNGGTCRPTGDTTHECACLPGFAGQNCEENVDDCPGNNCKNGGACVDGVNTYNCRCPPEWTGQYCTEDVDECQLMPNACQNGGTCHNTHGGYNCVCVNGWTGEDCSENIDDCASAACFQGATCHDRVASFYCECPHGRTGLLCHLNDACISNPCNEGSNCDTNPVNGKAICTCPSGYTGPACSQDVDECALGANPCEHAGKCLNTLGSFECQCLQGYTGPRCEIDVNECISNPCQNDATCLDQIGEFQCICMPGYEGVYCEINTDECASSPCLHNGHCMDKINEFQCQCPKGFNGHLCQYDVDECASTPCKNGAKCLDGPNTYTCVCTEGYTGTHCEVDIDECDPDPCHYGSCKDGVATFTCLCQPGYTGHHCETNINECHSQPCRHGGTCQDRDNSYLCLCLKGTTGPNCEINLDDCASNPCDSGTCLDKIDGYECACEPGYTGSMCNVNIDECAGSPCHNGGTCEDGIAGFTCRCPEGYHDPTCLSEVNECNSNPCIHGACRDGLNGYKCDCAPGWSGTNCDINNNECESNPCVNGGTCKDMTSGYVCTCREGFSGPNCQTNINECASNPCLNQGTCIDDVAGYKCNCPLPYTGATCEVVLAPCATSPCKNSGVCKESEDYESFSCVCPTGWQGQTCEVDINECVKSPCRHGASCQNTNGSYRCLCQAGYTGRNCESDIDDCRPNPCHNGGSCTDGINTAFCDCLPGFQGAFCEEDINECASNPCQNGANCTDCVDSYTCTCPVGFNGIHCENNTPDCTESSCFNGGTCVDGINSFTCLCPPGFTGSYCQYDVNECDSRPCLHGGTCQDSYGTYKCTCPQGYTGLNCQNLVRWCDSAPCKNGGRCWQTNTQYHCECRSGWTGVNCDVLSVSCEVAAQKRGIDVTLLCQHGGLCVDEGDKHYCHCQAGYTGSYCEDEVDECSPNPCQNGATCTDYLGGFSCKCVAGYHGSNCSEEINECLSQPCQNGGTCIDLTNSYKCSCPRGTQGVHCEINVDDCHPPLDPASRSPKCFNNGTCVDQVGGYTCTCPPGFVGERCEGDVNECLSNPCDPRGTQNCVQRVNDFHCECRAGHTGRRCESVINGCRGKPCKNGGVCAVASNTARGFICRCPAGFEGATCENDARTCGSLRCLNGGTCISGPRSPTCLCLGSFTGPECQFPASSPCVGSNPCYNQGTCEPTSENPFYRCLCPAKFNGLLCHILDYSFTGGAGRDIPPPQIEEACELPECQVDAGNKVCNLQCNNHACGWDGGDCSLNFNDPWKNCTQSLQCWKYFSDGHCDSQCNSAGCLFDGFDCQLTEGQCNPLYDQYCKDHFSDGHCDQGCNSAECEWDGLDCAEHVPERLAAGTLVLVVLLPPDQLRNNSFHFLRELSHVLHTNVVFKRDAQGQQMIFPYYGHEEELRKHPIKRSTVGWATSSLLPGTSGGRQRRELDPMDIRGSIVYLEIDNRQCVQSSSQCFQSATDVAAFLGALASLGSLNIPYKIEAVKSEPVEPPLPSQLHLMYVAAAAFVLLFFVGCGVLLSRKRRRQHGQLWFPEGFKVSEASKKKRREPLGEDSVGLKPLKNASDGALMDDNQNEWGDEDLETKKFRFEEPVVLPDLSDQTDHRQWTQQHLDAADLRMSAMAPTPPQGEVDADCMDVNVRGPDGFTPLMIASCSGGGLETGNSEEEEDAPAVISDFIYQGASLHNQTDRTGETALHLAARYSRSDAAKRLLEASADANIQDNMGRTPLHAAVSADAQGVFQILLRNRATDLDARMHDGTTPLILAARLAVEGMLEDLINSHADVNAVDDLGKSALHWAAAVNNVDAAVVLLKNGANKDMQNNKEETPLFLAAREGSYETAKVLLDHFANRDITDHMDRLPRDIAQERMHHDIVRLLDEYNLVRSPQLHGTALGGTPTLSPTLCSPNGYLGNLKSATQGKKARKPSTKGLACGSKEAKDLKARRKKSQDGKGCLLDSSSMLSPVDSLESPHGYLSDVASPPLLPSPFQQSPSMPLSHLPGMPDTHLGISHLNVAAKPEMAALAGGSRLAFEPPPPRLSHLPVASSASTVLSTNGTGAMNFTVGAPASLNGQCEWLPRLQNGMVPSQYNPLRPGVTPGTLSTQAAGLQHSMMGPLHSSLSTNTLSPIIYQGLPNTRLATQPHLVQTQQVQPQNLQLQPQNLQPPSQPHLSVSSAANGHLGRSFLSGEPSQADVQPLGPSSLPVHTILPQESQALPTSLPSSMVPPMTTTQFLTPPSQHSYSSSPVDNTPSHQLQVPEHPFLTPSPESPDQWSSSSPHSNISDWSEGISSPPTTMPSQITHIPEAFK
Neurogenic locus notch homolog protein 1 (Mus musculus), sequence (Q01705 whole entry, the tested form may be a part): as above
Neurogenic locus notch homolog protein 1 (Homo sapiens), sequence (P46531 whole entry): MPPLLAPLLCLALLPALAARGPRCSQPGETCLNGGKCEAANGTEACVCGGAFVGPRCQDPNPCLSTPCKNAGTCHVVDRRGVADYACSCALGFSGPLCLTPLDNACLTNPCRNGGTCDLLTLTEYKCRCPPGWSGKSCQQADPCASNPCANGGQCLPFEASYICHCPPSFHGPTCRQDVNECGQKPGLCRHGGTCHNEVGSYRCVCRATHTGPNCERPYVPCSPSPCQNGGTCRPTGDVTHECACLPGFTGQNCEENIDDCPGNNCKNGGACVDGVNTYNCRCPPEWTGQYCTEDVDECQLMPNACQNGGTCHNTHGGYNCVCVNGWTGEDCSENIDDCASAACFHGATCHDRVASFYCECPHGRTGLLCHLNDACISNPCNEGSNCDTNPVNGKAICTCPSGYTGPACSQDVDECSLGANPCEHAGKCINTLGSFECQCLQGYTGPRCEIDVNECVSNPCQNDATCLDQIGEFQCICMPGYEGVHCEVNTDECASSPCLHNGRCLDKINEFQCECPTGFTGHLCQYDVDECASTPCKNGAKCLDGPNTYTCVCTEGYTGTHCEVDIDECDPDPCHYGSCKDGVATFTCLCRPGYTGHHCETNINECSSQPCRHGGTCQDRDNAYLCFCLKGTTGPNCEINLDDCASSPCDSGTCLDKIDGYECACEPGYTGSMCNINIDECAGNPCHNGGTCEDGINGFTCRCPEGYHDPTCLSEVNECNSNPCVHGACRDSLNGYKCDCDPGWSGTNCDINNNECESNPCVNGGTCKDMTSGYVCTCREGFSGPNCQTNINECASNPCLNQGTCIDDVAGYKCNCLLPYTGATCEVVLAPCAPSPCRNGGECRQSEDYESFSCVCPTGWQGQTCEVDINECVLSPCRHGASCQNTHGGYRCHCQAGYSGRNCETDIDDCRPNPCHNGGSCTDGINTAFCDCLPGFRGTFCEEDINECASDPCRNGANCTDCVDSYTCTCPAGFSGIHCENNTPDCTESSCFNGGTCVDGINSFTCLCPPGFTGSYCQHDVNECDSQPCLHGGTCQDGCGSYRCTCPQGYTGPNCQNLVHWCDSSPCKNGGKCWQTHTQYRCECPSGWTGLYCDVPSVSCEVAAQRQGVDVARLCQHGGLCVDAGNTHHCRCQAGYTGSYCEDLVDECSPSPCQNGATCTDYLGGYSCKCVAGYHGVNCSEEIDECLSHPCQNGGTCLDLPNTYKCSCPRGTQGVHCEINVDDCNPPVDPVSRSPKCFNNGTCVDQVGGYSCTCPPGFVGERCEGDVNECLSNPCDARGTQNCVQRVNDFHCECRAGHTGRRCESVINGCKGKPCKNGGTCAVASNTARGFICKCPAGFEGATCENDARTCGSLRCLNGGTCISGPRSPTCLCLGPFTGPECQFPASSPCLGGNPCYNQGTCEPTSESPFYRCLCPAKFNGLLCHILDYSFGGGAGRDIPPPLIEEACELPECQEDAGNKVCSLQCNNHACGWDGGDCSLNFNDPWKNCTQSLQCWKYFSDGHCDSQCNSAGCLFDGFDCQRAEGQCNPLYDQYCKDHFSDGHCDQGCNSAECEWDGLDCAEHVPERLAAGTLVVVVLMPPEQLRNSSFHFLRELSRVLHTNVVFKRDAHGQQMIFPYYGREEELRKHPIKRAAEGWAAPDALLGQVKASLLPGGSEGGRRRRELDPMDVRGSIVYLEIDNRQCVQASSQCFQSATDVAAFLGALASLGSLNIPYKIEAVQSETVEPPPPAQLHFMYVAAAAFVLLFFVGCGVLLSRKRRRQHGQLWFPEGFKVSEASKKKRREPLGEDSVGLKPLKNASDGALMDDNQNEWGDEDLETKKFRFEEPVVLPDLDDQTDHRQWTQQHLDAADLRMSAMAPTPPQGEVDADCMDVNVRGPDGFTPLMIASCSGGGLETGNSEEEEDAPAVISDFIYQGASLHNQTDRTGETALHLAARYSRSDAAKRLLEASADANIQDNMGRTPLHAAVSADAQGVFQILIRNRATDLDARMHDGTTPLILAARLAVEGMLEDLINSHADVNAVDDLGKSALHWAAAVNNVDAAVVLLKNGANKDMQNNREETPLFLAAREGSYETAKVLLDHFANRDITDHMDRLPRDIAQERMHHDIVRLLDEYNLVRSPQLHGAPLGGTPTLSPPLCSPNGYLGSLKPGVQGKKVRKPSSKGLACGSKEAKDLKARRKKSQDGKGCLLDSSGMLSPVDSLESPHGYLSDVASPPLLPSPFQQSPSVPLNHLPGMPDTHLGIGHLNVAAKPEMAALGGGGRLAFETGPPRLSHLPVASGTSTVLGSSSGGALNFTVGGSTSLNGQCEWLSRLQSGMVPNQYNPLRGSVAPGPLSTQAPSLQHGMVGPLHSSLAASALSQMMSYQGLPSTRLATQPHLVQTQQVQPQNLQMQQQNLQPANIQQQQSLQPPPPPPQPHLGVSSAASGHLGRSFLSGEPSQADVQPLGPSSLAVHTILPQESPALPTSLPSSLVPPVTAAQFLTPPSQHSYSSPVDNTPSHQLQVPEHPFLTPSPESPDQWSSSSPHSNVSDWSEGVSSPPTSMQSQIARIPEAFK

For orientation: pIC50 means −log10 of the IC50, conventionally taken in molar units. With `CO[C@@H]1C[C@H](O[C@H]2CC[C@@]3(C)[C@H](CC[C@@H]4[C@@H]3CC[C@]3(C)[C@@H](C5=CC(=O)OC5)[C@@H](OC(C)=O)C[C@]43O)C2)O[C@H](C)[C@@H]1O`, the pIC50 in assay [1] is 5.57.

Consider `CO[C@@H]1C[C@H](O[C@H]2CC[C@@]3(C)[C@H](CC[C@@H]4[C@@H]3CC[C@]3(C)[C@@H](C5=CC(=O)OC5)CC[C@]43O)C2)O[C@H](C)[C@@H]1O`, for which, in [1], the negative-log IC50 (pIC50) was 5.38.

For the compound `CO[C@@H]1C[C@H](O[C@H]2CC[C@@]3(C)[C@H](CC[C@]4(O)[C@@H]3CC[C@]3(C)[C@@H](C5=CC(=O)OC5)CC[C@@]34O)C2)O[C@H](C)[C@@H]1O`, in assay [1], the IC50 entry is “Not Active”.

For the compound `CO[C@H]1C[C@H](O[C@H]2CC[C@@]3(C)[C@H](CC[C@@H]4[C@@H]3CC[C@]3(C)[C@@H](C5=CC(=O)OC5)CC[C@]43O)C2)O[C@@H](O)[C@@H]1O`, the pIC50 in assay [1] was 5.57.

Regarding `CO[C@@H]1C[C@H](O[C@H]2CC[C@@]3(C)[C@H](CC[C@@H]4[C@@H]3CC[C@]3(C)C(C5=CC(=O)OC5)=CC[C@]43O)C2)O[C@H](C)[C@@H]1O`, the IC50 result in assay [1] was “Not Active”.

`CO[C@H]1C[C@H](O[C@H]2CC[C@@]3(C)[C@H](CC[C@@H]4[C@@H]3CC[C@]3(C)[C@@H](C5=CC(=O)OC5)[C@@H](O)C[C@]43O)C2)O[C@@H](C)[C@@H]1O`: the pIC50 in assay [1] was 5.60.

`C[C@]12CC[C@H](O)C[C@H]1CC[C@@H]1[C@@H]2CC[C@]2(C)[C@@H](C3=CC(=O)OC3)CC[C@]12O` [DIGITOXIGENIN]: the IC50 result in assay [1] is “Not Active”.

For `CO[C@H]1C[C@H](O[C@H]2CC[C@@]3(C)[C@H](CC[C@@H]4[C@@H]3CC[C@]3(C)[C@@H](C5=CC(=O)OC5)[C@@H](OC(C)=O)C[C@]43O)C2)O[C@@H](C)[C@@H]1O` [OLEANDRIN], the pIC50 is 6.92 in assay [1], 7.55 in [8] and 7.85 in [9]. Also, the result in assay [2] was inactive. In addition, the inhibition result in [3] and in [15] was “inactive” throughout. Besides, the outcome in assay [4] and in assay [10] was Active. The inhibition result in assay [5], in [7], in assay [13] and in [14] was “Dose-dependent effect” throughout. Moreover, the inhibition entry in assay [6], in assay [11] and in [12] was “Active” each time.
